{
  "source": "ChEMBL document CHEMBL1137220",
  "about": "“2-(2-(dimethylaminomethyl)phenoxy)-5-iodophenylamine: an improved serotonin transporter imaging agent” (J Med Chem, 2004)",
  "key": {"[1]": {"assay": "Biodistribution in rat liver was determined after 6 hours of intravenous administration of the compound; [125I]- is used as radioactive isotope", "assay_type": "ADME, organism-based", "details": "in vivo", "in_short": "(§1)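 Rats under ether anesthesia, three per group, received 10 μCi tracer in 0.2 mL saline into the femoral vein. They were killed by cardiac excision under ether at each time point. Organs were removed, weighed and counted. Percent dose per organ was calculated against a 1%-of-injected-dose standard counted at the same time.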"}, "[2]": {"assay": "Regional brain distribution in rat cortex was determined after 60 min of intravenous administration of the compound; [125I]- is used as radioactive isotope", "assay_type": "ADME", "details": "in vivo, 1 h", "in_short": "(§2)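 Rats, three per group, injected with 10 μCi tracer in 0.2 mL saline via the femoral vein under ether anesthesia and killed by cardiac excision at the stated time. Cortex (frontal plus occipital), striatum, hippocampus, cerebellum and hypothalamus were dissected, weighed and gamma-counted. Values are % dose/g, calculated by comparison with counts of a 100-fold diluted aliquot of the injected dose.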"}, "[3]": {"assay": "Regional brain distribution in rat striatum was determined after 2 min of intravenous administration of the compound; [125I]- is used as radioactive isotope", "assay_type": "ADME, tissue-based", "details": "in vivo", "in_short": "as §2"}, "[4]": {"assay": "Distribution ratio in striatum and cerebellum was determined after 60 min of intravenous administration of the compound; [125I]- is used as radioactive isotope", "assay_type": "ADME, tissue-based", "details": "rat, 1 h", "in_short": "(§3)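 Rats, three per group, given 10 μCi tracer in 0.2 mL saline into the femoral vein under ether anesthesia, then killed by cardiac excision at the stated time. Brain regions were dissected, weighed and counted. Percent dose/g was calculated against a 1% diluted aliquot of the injected dose. The ratio is (region − cerebellum)/cerebellum on a % dose/g basis, with cerebellum as background.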"}, "[5]": {"assay": "Distribution ratio in striatum and cerebellum was determined after 120 min of intravenous administration of the compound; [125I]- is used as radioactive isotope", "assay_type": "ADME, tissue-based", "details": "rat, 2 h", "in_short": "as §3"}, "[6]": {"assay": "Distribution ratio in hypothalamus and cerebellum was determined after 240 min of intravenous administration of the compound; [125I]- is used as radioactive isotope", "assay_type": "ADME, tissue-based", "details": "rat, 4 h", "in_short": "(§4)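 After femoral-vein injection of 10 μCi [¹²⁵I] tracer in 0.2 mL saline under ether anaesthesia (three rats per group), brain regions were dissected, weighed and counted: cortex (frontal plus occipital), hippocampus, hypothalamus and cerebellum. %dose/g was calculated against a diluted injected-dose standard. Ratio = (region − cerebellum)/cerebellum on a %dose/g basis, with cerebellum as the background region.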"}, "[7]": {"assay": "Distribution ratio in hypothalamus and cerebellum was determined after 6 hours of intravenous administration of the compound; [125I]- is used as radioactive isotope", "assay_type": "ADME, tissue-based", "details": "rat", "in_short": "as §3"}, "[8]": {"assay": "Distribution ratio in hypothalamus and cerebellum was determined after 11 hours of intravenous administration of the compound; [125I]- is used as radioactive isotope", "assay_type": "ADME, tissue-based", "details": "rat", "in_short": "as §4"}, "[9]": {"assay": "Regional brain distribution in rat striatum was determined after 24 hours of intravenous administration of the compound; [125I]- is used as radioactive isotope", "assay_type": "ADME, tissue-based", "details": "in vivo", "in_short": "as §2"}, "[10]": {"assay": "Distribution ratio in cortex and cerebellum was determined after 11 hrs of intravenous administration of the compound; [125I]- is used as radioactive isotope", "assay_type": "ADME, tissue-based", "details": "rat", "in_short": "as §4"}, "[11]": {"assay": "Regional brain distribution in rat cerebellum was determined after 60 min of intravenous administration of the compound; [125I]- is used as radioactive isotope", "assay_type": "ADME, tissue-based", "details": "in vivo, 1 h", "in_short": "as §2"}, "[12]": {"assay": "Regional brain distribution in rat striatum was determined after 11 hours of intravenous administration of the compound; [125I]- is used as radioactive isotope", "assay_type": "ADME, tissue-based", "details": "in vivo", "in_short": "as §2"}, "[13]": {"assay": "Regional brain distribution in rat hippocampus was determined after 6 hours of intravenous administration of the compound; [125I]- is used as radioactive isotope", "assay_type": "ADME, tissue-based", "details": "in vivo", "in_short": "as §2"}, "[14]": {"assay": "Regional brain distribution in rat hypothalamus was determined after 120 min of intravenous administration of the compound; [125I]- is used as radioactive isotope", "assay_type": "ADME, tissue-based", "details": "in vivo, 2 h", "in_short": "as §2"}, "[15]": {"assay": "Regional brain distribution in rat hypothalamus was determined after 11 hours of intravenous administration of the compound; [125I]- is used as radioactive isotope", "assay_type": "ADME, tissue-based", "details": "in vivo", "in_short": "as §2"}, "[16]": {"biological_target": "Sodium-dependent dopamine transporter (Homo sapiens, UniProt Q01959)", "sequence (Q01959 whole entry)": "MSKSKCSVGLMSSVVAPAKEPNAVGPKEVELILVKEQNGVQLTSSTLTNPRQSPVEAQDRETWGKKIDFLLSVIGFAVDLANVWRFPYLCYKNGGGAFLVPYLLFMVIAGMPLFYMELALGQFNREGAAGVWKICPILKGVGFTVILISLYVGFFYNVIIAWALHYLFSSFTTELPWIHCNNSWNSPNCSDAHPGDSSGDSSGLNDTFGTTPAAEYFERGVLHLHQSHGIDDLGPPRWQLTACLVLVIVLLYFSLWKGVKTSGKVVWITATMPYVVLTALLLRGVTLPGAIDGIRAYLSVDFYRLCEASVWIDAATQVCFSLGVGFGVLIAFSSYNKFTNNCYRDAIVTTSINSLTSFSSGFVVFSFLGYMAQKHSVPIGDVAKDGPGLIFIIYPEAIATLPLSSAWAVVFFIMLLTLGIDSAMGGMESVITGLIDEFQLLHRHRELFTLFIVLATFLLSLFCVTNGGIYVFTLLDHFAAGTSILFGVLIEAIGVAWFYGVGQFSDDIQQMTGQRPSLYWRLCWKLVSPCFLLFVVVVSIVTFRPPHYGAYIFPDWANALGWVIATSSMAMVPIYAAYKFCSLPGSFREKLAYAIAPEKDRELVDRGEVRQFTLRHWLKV", "assay": "Binding affinity for dopamine transporter expressed in […] cells", "assay_type": "cell-based", "in_short": "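Membranes from confluent pig kidney LLC-PK₁ cells stably expressing the respective transporter, homogenized and pelleted, 30–40 μg protein. Incubated with 0.4 nM [¹²⁵I]IPT or [¹²⁵I]IDAM and 8–10 competitor concentrations (10⁻¹⁰ to 10⁻⁵ M) in 50 mM Tris-HCl pH 7.4, 120 mM NaCl, 0.1% BSA, 1 h at room temperature. Nonspecific binding was defined with 10 μM CFT for IPT and 1 μM IDAM for IDAM. Filtration, gamma counting, nonlinear regression for Ki.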"}, "[17]": {"assay": "Biodistribution in rat brain was determined after 2 min of intravenous administration of the compound; [125I]- is used as radioactive isotope", "assay_type": "ADME, organism-based", "details": "in vivo", "in_short": "as §1"}, "[18]": {"assay": "Biodistribution in rat brain was determined after 30 min of intravenous administration of the compound; [125I]- is used as radioactive isotope", "assay_type": "ADME, organism-based", "details": "in vivo, 0.5 h", "in_short": "as §1"}, "[19]": {"assay": "Biodistribution in rat heart was determined after 60 min of intravenous administration of the compound; [125I]- is used as radioactive isotope", "assay_type": "ADME, organism-based", "details": "in vivo, 1 h", "in_short": "as §1"}, "[20]": {"assay": "Biodistribution in rat thyroid was determined after 120 min of intravenous administration of the compound; [125I]- is used as radioactive isotope", "assay_type": "ADME, organism-based, Thyroid gland", "details": "in vivo, 2 h", "in_short": "(§5)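 Rats, three per group, under ether anaesthesia, received 10 μCi of [¹²⁵I]-labelled tracer in 0.2 mL saline into the femoral vein. They were killed by cardiac excision under ether at each time point. Organs were removed, weighed and counted. Percent dose per organ was calculated against counts of a 1% aliquot of the injected dose (100-fold diluted) counted at the same time.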"}, "[21]": {"assay": "Biodistribution in rat thyroid was determined after 240 min of intravenous administration of the compound; [125I]- is used as radioactive isotope", "assay_type": "ADME, organism-based, Thyroid gland", "details": "in vivo, 4 h", "in_short": "as §5"}, "[22]": {"assay": "Biodistribution in rat kidney was determined after 2 min of intravenous administration of the compound; [125I]- is used as radioactive isotope", "assay_type": "ADME, organism-based", "details": "in vivo", "in_short": "as §1"}, "[23]": {"assay": "Biodistribution in rat liver was determined after 60 min of intravenous administration of the compound; [125I]- is used as radioactive isotope", "assay_type": "ADME, organism-based", "details": "in vivo, 1 h", "in_short": "as §1"}, "[24]": {"assay": "Biodistribution in rat lung was determined after 120 min of intravenous administration of the compound; [125I]- is used as radioactive isotope", "assay_type": "ADME, organism-based", "details": "in vivo, 2 h", "in_short": "as §1"}, "[25]": {"assay": "Biodistribution in rat skin was determined after 240 min of intravenous administration of the compound; [125I]- is used as radioactive isotope", "assay_type": "ADME, organism-based, Zone of skin", "details": "in vivo, 4 h", "in_short": "as §5"}, "[26]": {"assay": "Biodistribution in rat lung was determined after 11 hours of intravenous administration of the compound; [125I]- is used as radioactive isotope", "assay_type": "ADME, organism-based", "details": "in vivo", "in_short": "as §1"}, "[27]": {"assay": "Biodistribution in rat muscle was determined after 30 min of intravenous administration of the compound; [125I]- is used as radioactive isotope", "assay_type": "ADME, organism-based, Muscle tissue", "details": "in vivo, 0.5 h", "in_short": "as §5"}, "[28]": {"assay": "Biodistribution in rat muscle was determined after 60 min of intravenous administration of the compound; [125I]- is used as radioactive isotope", "assay_type": "ADME, organism-based, Muscle tissue", "details": "in vivo, 1 h", "in_short": "as §5"}, "[29]": {"assay": "Biodistribution in rat muscle was determined after 120 min of intravenous administration of the compound; [125I]- is used as radioactive isotope", "assay_type": "ADME, organism-based, Muscle tissue", "details": "in vivo, 2 h", "in_short": "as §5"}, "[30]": {"assay": "Biodistribution in rat muscle was determined after 240 min of intravenous administration of the compound; [125I]- is used as radioactive isotope", "assay_type": "ADME, organism-based, Muscle tissue", "details": "in vivo, 4 h", "in_short": "as §5"}, "[31]": {"assay": "Biodistribution in rat muscle was determined after 6 hours of intravenous administration of the compound; [125I]- is used as radioactive isotope", "assay_type": "ADME, organism-based, Muscle tissue", "details": "in vivo", "in_short": "as §5"}},
  "data": [
    {"smiles": "CN(C)Cc1ccccc1Oc1ccc(I)cc1N", "values": [
      {"measurement": "Dose", "setting": "[1]", "result": 3.59, "unit": "%"},
      {"measurement": "Dose/g", "setting": "[2]", "result": 0.95, "unit": "%"},
      {"measurement": "Dose/g", "setting": "[3]", "result": 0.77, "unit": "%"},
      {"measurement": "Dose/g", "setting": "[4]", "result": 1.51, "unit": "%"},
      {"measurement": "Dose/g", "setting": "[5]", "result": 2.53, "unit": "%"},
      {"measurement": "Dose/g", "setting": "[6]", "result": 4.49, "unit": "%"},
      {"measurement": "Dose/g", "setting": "[7]", "result": 2.64, "unit": "%"},
      {"measurement": "Dose/g", "setting": "[8]", "result": 0.44, "unit": "%"},
      {"measurement": "Dose/g", "setting": "[9]", "result": 0.0039, "unit": "%"},
      {"measurement": "Dose/g", "setting": "[10]", "result": 0, "unit": "%"},
      {"measurement": "Dose/g", "setting": "[11]", "result": 0.41, "unit": "%"},
      {"measurement": "Dose/g", "setting": "[12]", "result": 0.01, "unit": "%"},
      {"measurement": "Dose/g", "setting": "[13]", "result": 0.059, "unit": "%"},
      {"measurement": "Dose/g", "setting": "[14]", "result": 0.92, "unit": "%"},
      {"measurement": "Dose/g", "setting": "[15]", "result": 0.01, "unit": "%"},
      {"measurement": "Ki", "setting": "[16]", "result": 309, "unit": "nM"},
      {"measurement": "Dose", "setting": "[17]", "result": 1.77, "unit": "%"},
      {"measurement": "Dose", "setting": "[18]", "result": 2.12, "unit": "%"},
      {"measurement": "Dose", "setting": "[19]", "result": 0.2, "unit": "%"},
      {"measurement": "Dose", "setting": "[20]", "result": 0.96, "unit": "%"},
      {"measurement": "Dose", "setting": "[21]", "result": 2.34, "unit": "%"},
      {"measurement": "Dose", "setting": "[22]", "result": 4.27, "unit": "%"},
      {"measurement": "Dose", "setting": "[23]", "result": 5.79, "unit": "%"},
      {"measurement": "Dose", "setting": "[24]", "result": 0.88, "unit": "%"},
      {"measurement": "Dose", "setting": "[25]", "result": 12.6, "unit": "%"},
      {"measurement": "Dose", "setting": "[26]", "result": 0.16, "unit": "%"},
      {"measurement": "Dose", "setting": "[27]", "result": 18.1, "unit": "%"},
      {"measurement": "Dose", "setting": "[28]", "result": 12.9, "unit": "%"},
      {"measurement": "Dose", "setting": "[29]", "result": 9.18, "unit": "%"},
      {"measurement": "Dose", "setting": "[30]", "result": 6.27, "unit": "%"},
      {"measurement": "Dose", "setting": "[31]", "result": 5.01, "unit": "%"}
    ]}
  ]
}
